What was measured:
Type in all cases: functional, cell-based
[1] = target: T1, Organic cation/carnitine transporter 2 (Homo sapiens, UniProt O76082); assay: TP_TRANSPORTER: inhibition of Carnitine uptake (Carnitine: 0.02 uM, Cefixime: 2500 uM) in OCTN2-expressing HeLa cells
T1 sequence (O76082 whole entry): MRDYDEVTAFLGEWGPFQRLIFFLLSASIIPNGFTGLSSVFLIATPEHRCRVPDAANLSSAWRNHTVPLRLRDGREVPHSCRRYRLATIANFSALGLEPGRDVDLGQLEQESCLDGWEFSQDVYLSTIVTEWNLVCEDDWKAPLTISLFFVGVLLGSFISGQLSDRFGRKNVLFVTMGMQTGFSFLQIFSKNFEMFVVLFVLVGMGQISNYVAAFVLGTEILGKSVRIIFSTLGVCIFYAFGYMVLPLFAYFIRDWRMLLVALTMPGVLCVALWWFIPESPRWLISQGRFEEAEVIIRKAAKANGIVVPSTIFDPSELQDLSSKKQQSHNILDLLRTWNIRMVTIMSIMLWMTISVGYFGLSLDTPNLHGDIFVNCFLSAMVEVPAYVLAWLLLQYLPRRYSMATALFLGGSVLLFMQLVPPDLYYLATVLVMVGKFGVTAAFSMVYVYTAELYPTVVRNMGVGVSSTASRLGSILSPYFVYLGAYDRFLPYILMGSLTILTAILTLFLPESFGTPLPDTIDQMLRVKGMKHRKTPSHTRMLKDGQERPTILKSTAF

[2] = target: T2, Solute carrier family 15 member 1 (Homo sapiens) (UniProt P46059); assay: TP_TRANSPORTER: inhibition of Gly-Sar uptake (Gly-Sar: 50 uM, Ceftazidime: 2500uM) in PEPT1-expressing HeLa cells
T2 sequence (whole entry): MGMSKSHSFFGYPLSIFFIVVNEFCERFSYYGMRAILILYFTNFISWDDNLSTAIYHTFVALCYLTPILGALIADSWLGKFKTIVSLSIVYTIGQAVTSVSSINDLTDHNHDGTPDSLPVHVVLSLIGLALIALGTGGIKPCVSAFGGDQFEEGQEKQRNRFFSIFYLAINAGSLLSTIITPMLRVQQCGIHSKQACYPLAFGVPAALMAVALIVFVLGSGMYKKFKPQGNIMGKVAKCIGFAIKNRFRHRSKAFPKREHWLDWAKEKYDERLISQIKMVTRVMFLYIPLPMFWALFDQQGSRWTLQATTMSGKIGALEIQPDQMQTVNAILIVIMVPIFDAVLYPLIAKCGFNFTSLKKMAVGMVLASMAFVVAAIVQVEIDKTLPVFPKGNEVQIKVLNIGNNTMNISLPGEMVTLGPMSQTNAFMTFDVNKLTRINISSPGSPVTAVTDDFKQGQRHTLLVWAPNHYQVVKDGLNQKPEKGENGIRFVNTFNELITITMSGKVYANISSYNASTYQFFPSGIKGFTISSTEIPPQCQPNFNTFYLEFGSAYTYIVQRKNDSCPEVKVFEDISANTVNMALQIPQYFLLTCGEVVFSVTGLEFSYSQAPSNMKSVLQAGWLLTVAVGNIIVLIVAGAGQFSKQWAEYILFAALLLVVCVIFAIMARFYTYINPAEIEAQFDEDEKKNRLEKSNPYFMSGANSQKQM
How it was run: (§1)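 HeLa cells were transfected with human PEPT1 or rat PEPT2 cDNA. [14C]glycylsarcosine uptake (50 μM for PEPT1, 25 μM for PEPT2) ran 5 min at room temperature, inward H+ gradient, 25 mM Mes/Tris pH 6.0 buffer, antibiotic 2.5 mM. Vector-cell uptake was subtracted and lysates were scintillation-counted. Mean ± S.E., three measurements.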

[3] = target: T3, Solute carrier family 15 member 2 (Rattus norvegicus) (UniProt Q63424); assay: TP_TRANSPORTER: inhibition of Gly-Sar uptake (Gly-Sar: 25 uM, Ceftazidime: 2500uM) in PEPT2-expressing HeLa cells; how it was run: as §1
T3 sequence (whole entry): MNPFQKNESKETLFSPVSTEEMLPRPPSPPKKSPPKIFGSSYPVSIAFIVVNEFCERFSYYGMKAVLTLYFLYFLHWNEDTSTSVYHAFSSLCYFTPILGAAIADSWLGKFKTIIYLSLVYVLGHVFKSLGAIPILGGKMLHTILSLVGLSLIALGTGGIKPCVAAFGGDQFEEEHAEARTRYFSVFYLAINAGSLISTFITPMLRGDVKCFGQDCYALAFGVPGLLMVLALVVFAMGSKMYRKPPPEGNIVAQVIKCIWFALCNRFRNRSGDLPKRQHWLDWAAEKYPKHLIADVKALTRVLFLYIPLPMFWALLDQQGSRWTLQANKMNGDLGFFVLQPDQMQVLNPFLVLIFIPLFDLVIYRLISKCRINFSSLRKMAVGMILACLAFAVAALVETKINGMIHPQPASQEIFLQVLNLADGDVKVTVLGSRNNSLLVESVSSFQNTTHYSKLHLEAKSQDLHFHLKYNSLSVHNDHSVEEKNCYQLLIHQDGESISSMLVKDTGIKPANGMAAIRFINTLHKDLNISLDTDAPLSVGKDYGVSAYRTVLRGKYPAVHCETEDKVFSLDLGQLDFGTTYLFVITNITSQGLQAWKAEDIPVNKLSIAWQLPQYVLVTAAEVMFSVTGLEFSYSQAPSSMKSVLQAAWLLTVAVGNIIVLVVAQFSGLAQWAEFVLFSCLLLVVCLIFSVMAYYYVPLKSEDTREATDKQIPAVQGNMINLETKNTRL

[4] = target: T4, Organic cation/carnitine transporter 2 (Rattus norvegicus, UniProt O70594); assay: (§2) TP_TRANSPORTER: inhibition of Carnitine uptake (Carnitine: 0.02 uM, Ceftazidime: 2500 uM) in OCTN2-expressing HeLa cells; settings: human
T4 sequence (O70594 whole entry): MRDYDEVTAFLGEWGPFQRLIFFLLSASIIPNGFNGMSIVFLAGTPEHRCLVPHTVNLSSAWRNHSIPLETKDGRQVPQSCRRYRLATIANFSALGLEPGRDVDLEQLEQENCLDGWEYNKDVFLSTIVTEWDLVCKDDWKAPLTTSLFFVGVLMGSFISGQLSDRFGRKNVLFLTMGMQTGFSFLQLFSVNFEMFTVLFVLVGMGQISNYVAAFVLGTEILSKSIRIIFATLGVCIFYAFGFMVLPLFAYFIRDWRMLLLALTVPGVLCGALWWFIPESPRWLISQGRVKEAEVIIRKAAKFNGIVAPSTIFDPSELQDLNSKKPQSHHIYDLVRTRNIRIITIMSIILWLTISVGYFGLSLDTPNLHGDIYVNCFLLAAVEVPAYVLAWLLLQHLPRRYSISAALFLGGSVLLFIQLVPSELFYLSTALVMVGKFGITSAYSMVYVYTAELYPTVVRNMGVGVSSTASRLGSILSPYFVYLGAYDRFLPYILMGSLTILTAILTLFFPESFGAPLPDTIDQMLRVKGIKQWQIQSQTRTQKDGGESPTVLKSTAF

[5] = target: T1, Organic cation/carnitine transporter 2; assay: as §2
[6] = target: T1, Organic cation/carnitine transporter 2; assay: TP_TRANSPORTER: inhibition of Carnitine uptake (Carnitine: 0.02 uM, Cephradine: 2500 uM) in OCTN2-expressing HeLa cells
[7] = target: T1, Organic cation/carnitine transporter 2; assay: TP_TRANSPORTER: inhibition of Carnitine uptake (Carnitine: 0.02 uM, Ampicillin: 2500 uM) in OCTN2-expressing HeLa cells
[8] = target: T5, OCTN2 (organic cation/carnitine transporter 2) (Rattus norvegicus, UniProt O70594); assay: TP_TRANSPORTER: inhibition of Carnitine uptake (Carnitine: 0.02 uM, Cefoselis: 2500 uM) in OCTN2-expressing HeLa cells; parameters: scale not given: the % may be the effect or the level left; settings: human, probe carnitine (0.02 uM), read-out: Activity
T5 sequence (O70594 whole entry): T4 sequence (O70594 whole entry)
How it was run: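 HeLa cells expressed human or rat OCTN2 cDNA by vaccinia virus/T7 system. [3H]carnitine (20 nM) uptake for 30 min at room temperature in Na+-containing Hepes/Tris buffer, pH 7.5, with β-lactam at 2.5 mM. Lysate radioactivity counted. Endogenous activity from vector-only cells subtracted. Four measurements from two transfections.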

[9] = target: T3, Solute carrier family 15 member 2 (Rattus norvegicus); assay: TP_TRANSPORTER: inhibition of Gly-Sar uptake (Gly-Sar: 25 uM, Cefoselis: 2500uM) in PEPT2-expressing HeLa cells; parameters: scale not given: the % may be the effect or the level left
How it was run: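 HeLa cells expressing rat PEPT2 cDNA. [14C]glycylsarcosine (25 μM) uptake for 5 min under an inward H+ gradient in Mes/Tris buffer, pH 6.0, with test compound at 2.5 mM. Vector-cell uptake subtracted. Results as percent of control, three independent measurements, mean ± S.E.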

[10] = target: T2, Solute carrier family 15 member 1 (Homo sapiens); assay: TP_TRANSPORTER: inhibition of Gly-Sar uptake (Gly-Sar: 50 uM, Cefoselis: 2500uM) in PEPT1-expressing HeLa cells; parameters: scale not given: the % may be the effect or the level left
How it was run: (§3)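 HeLa cells expressing human PEPT1 cDNA. [14C]glycylsarcosine (50 μM) uptake for 5 min in Mes/Tris buffer, pH 6.0, giving an H+ gradient, with test compound at 2.5 mM. Vector-transfected uptake subtracted. Percent of control, n=3, mean ± S.E.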

[11] = target: T1, Organic cation/carnitine transporter 2; assay: TP_TRANSPORTER: inhibition of Carnitine uptake (Carnitine: 0.02 uM) in OCTN2-expressing HeLa cells
[12] = target: T2, Solute carrier family 15 member 1 (Homo sapiens); assay: TP_TRANSPORTER: inhibition of Gly-Sar uptake (Gly-Sar: 50 uM, CER: 2500uM) in PEPT1-expressing HeLa cells; how it was run: as §3
[13] = target: T1, Organic cation/carnitine transporter 2; assay: TP_TRANSPORTER: uptake in OCTN2-expressing HeLa cells
How it was run: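 hOCTN2 or vector-transfected HeLa cells incubated with 1 mM cephaloridine for 1 h at 37 °C in NaCl or N-methyl-D-glucamine chloride (Na+-free) medium. Cells lysed in water and lysate centrifuged. Supernatant cephaloridine quantified by C18 HPLC with UV at 254 nm against a standard curve, expressed per 10^6 cells.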

C=CC1=C(C(=O)O)N2C(=O)[C@@H](NC(=O)/C(=N\OCC(=O)O)c3csc(N)n3)[C@H]2SC1 [CEFIXIME]
Activity [1]: is not an inhibitor [-]

CC(C)(O/N=C(\C(=O)N[C@@H]1C(=O)N2C(C(=O)[O-])=C(C[n+]3ccccc3)CS[C@H]12)c1csc(N)n1)C(=O)O [CEFTAZIDIME]
Activity [2]: is not an inhibitor [-] | Activity [3]: is not an inhibitor [-] | Activity [4]: is not an inhibitor [-] | Activity [5]: is not an inhibitor [-]

CC1=C(C(=O)O)N2C(=O)[C@@H](NC(=O)[C@H](N)C3=CCC=CC3)[C@H]2SC1 [CEPHRADINE]
Activity [6]: is not an inhibitor [-]

CC1(C)S[C@@H]2[C@H](NC(=O)[C@H](N)c3ccccc3)C(=O)N2[C@H]1C(=O)O [AMPICILLIN]
Activity [7]: is not an inhibitor [-]

CO/N=C(\C(=O)N[C@@H]1C(=O)N2C(C(=O)[O-])=C(C[n+]3ccc(N)n3CCO)CS[C@H]12)c1csc(N)n1 [CEFOSELIS]
activity at 2500 µM [8]: 71% | Activity [9]: 83% | Activity [10]: 76% | IC50 [11]: 6.4 mM

O=C(Cc1cccs1)N[C@@H]1C(=O)N2C(C(=O)[O-])=C(C[n+]3ccccc3)CS[C@H]12 [CEPHALORIDINE]
Activity [12]: is not an inhibitor [-] | Activity [13]: substrate [+]

— ChEMBL document CHEMBL2074042, “beta-lactam antibiotics as substrates for OCTN2, an organic cation/carnitine transporter” (J Biol Chem, 2000)
